From PubChem
Only some compounds are listed: those with a hit (about 1.2% of all), similar ones and a draw of the others.
ARFGAP1 inh = rat ARFGAP1 inhibition; Q62848; Arfgap1-stimulated ARF1 GTP hydrolysis, GDP FP detection; inhibition, % at 16.5 µM; 360,000 compounds, 0.26% hits; AID 651572;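 active = inhibition above a per-plate limit, mean inhibition of low control wells plus 3 SD, cut at about 25% in these data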;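 note: 0% = DMSO wells with enzyme and 100% = wells lacking Arfgap1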
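Material: rat Arfgap1 GAP domain (His6, aa 1-136), purified enzyme. Also added: human ARF1(Δ1-17)-GTP substrate. Compound dosing: 16.5 µM single point, 1.26% DMSO. Timing: enzyme reaction 120 min at 25 °C after 20 min preincubation. Signal: GDP detection by fluorescence polarization. Read-out basis: percent inhibition of GAP-stimulated GDP formation, scaled between DMSO and no-Arfgap1 medians.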
ASAP1 GAP inh = inhibitors of human ASAP1 ArfGAP activity; Q9ULH1; ASAP1-stimulated ARF1 GTP hydrolysis, GDP FP detection; inhibition, % at 16.5 µM; 360,000 compounds, 0.19% hits; AID 624377; in the data active = inhibition above about 25%;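 note: 0% = vehicle with enzyme and substrate and 100% = no enzyme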
Target sequence (Q9ULH1 325-724 limits assumed): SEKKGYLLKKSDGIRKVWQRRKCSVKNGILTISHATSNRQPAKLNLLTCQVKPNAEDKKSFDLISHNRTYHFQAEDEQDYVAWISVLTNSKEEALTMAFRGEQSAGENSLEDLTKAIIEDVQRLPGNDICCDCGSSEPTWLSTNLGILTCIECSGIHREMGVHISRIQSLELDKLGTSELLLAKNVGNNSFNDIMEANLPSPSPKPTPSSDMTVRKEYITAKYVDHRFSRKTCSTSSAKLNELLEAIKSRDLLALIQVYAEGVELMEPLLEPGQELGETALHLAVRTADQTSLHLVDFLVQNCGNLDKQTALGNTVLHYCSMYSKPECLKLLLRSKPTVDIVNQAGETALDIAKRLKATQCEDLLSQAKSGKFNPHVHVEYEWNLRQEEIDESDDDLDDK
Rin1 Abl inh = inhibitors of human Rin1-Abl protein interaction. P00519+Q13671. TR-FRET Rin1/Abl binding, biochemical. inhibition, % at 7.35 µM. 360,000 compounds, 0.4% hits. AID 588664; in the data active = inhibition above about 5%, passing the limit was not always enough
GalR3 antag = human GalR3 antagonism; 360,000 compounds, 0.44% hits; inhibition, % at 3 µM; HEK293 GalR3-CNG cAMP membrane potential fluorescence; galR3 body fused to GalR1 C-terminus;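 active = inhibition above the screen-wide average plus 3 SD, cut at about 13% in these data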;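 note: forskolin and galanin both at EC90 stimulate the cells; cAMP rise reported by CNG channel membrane potential dye signal; 0% = forskolin plus galanin with DMSO and 100% = forskolin alone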
Target sequence (O60755 1-299 limits assumed): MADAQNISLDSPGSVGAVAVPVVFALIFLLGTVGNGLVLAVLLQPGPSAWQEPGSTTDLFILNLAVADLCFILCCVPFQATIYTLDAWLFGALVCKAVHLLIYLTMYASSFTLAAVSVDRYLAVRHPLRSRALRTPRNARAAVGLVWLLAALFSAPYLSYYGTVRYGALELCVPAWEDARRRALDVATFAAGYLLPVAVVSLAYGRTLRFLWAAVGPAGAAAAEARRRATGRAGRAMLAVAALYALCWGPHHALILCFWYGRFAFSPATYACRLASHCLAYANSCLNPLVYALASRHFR
GalR3 antag conf = confirmation of human galanin receptor 3 antagonists. AID 652245. 1,600 compounds, 59% hits. shares compounds with GalR3 antag. inhibition, % at 3 µM. HEK293 GalR3 CNG cAMP biosensor, membrane potential fluorescence; galR3 fused to GalR1 carboxy tail; challenged with forskolin and galanin at EC90;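 active = inhibition above the primary screen's cutoff, the mean inhibition of all screened compounds plus 3 SD, cut at about 13% in these data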;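 note: 0% = forskolin plus galanin and 100% = forskolin alone with DMSO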
CNG parental = acts as nonspecific agonist in parental HEK-CNG cells; shares compounds with GalR3 antag; HEK293-CNG parental cells, cAMP membrane potential fluorescence; normalised: DMSO wells 0%, forskolin wells 100%; activation, % at 3 µM; 1,600 compounds, 10% hits; in the data active = activation above about 1.3%
Starred values were filed as active, the others as inactive; . = not tested or not shown.

SMILES | ARFGAP1 inh | ASAP1 GAP inh | Rin1 Abl inh | GalR3 antag | GalR3 antag conf | CNG parental
COc1cc2c(cc1OC)-c1cc(NC3CCCCC3)nc(=O)n1CC2 | 7 | -14 | 1 | 44* | 33* | 0
CCc1c(C)sc(NC(=O)C2CC(c3c(F)cccc3Cl)=NO2)c1C#N (stereo not given) | 3 | 3 | 1 | -2 | . | .
CCN1CC(=O)Nc2cc(S(=O)(=O)N3CCOCC3)ccc21 | 13 | -5 | -1 | 16* | -2 | 0
COc1cc(=O)oc(C=O)c1C | 6 | 5 | . | -6 | . | .
O=C(NCCCl)NNc1c(Cl)cc(Cl)cc1Cl | 3 | -4 | 4 | 26* | 13* | 0
COc1ccc(-c2cc(C(F)(F)F)nc(S(=O)(=O)CCCC(=O)Nc3cc(C)on3)n2)cc1OC | -13 | 4 | -1 | 18* | 19* | 1
CN1CCN(c2ccc(-c3cc(NC=O)c4ncc(-c5ccc(F)c(Cl)c5)n4c3)cc2)CC1 | 8 | 1 | -4 | -1 | . | .
Cc1nc2cc[nH]n2c(=O)c1CCc1ccccc1 | -1 | -1 | . | -9 | . | .
CCOc1cc(S(=O)(=O)NCc2ccncc2)ccc1Cl | -4 | 6 | -3 | 102* | 126* | -1
COC(=O)Cc1nnn2c1[C@H](C)[C@@H](OC)c1ccc(C(F)(F)F)cc1-2 | 5 | -6 | . | 2 | . | .
Cc1ccc(OCC(=O)OCC(=O)Nc2sccc2C(N)=O)cc1C | 9 | 4 | -3 | 27* | 3 | 0
COc1ccccc1Nc1ccc(NC(=O)c2cccc([N+](=O)[O-])c2C)cc1 | 18 | 0 | 2 | 14* | 6 | -1
CN(Cc1ccc2c(c1)CCCN2C)C(=O)[C@H]1O[C@@H](n2cnc3c(N)ncnc32)[C@H](O)[C@@H]1O | 11 | 4 | 3 | 42* | 85* | 0
CC(Sc1nc(NCc2ccccc2)nc(N(C)C)n1)C(=O)Nc1ccccc1 (stereo not given) | 1 | 2 | 1 | -6 | . | .
CCOC(=O)C1=C(C)NC2=C(C(=O)CC(C)(C)C2)C1c1ccc(O)c(OCC)c1 (stereo not given) | -1 | -4 | 1 | 22* | 29* | 0
CS(=O)(=O)N1CCN(c2ccc([N+](=O)[O-])cc2C(F)(F)F)CC1 | 3 | -5 | -4 | 18* | 14* | 0
COc1ccc(Nc2nc(-c3cc4cccc(OC)c4oc3=O)cs2)cc1 | -6 | 2 | 1 | -4 | . | .
CCCN1CCCCC(NC(=O)c2ccc(Cl)cc2Cl)C1=O (stereo not given) | -5 | 8 | . | 0 | . | .
N#CCC(=O)Nc1ccc(C(=O)OCC(=O)c2ccc3c(c2)NC(=O)CO3)cc1 | 9 | 5 | -1 | 13* | 8 | 0
Fc1ccc(NC(=S)NNc2ncc(C(F)(F)F)cc2Cl)c(F)c1 | -3 | -2 | -2 | 92* | 97* | 0
COc1ccc(N/C(=C\C(=O)c2ccccc2)c2ccccc2)cc1OC | 3 | -8 | . | -8 | . | .
COc1ccc(Cl)cc1NC(=O)c1nnn(CC(=O)Nc2ccc(OC)c(OC)c2)c1N | 0 | -7 | 3 | -4 | . | .
Cc1ccc(CNC(=O)c2ccc(CNc3c(N4CCCC4)c(=O)c3=O)cc2)cc1 | -1 | -6 | -1 | 13* | 7 | -1
C=CCn1c(NS(=O)(=O)c2ccccc2)c(S(=O)(=O)c2ccc(C)cc2)c2nc3ccccc3nc21 | 22 | 3 | 1 | -4 | . | .
COc1ccc(-c2cc(-c3n[nH]c(=S)n3-c3cc(OC)ccc3OC)[nH]n2)cc1 | 1 | 10 | -6 | 24* | 12 | 1
SMILES | ARFGAP1 inh | ASAP1 GAP inh | Rin1 Abl inh | GalR3 antag | GalR3 antag conf | CNG parental
CCCCCC(O)C=CC1C(O)CC(O)C1CC=CCCCC(=O)O (stereo not given) | -6 | 4 | 5 | 96* | 95* | 0
CCN(CC)CCCNC(=O)c1cc2cc(Cl)ccc2nc1N | -1 | -1 | . | -4 | . | .
Cc1nc(NC(=O)CSc2nnc(C3CC3)n2C)sc1C(=O)N(C)C | 13 | -15 | 2 | 0 | . | .
CC1(C(=O)NS(=O)(=O)c2ccccc2)CCN1C(=O)CCc1ccccc1 (stereo not given) | -2 | -6 | -1 | -5 | . | .
CCCC(=O)OC[C@H]1CN(C2CCCC2)S(=O)(=O)c2c(Oc3ccc(F)cc3)cccc2O1 | -11 | -5 | . | -8 | . | .
CCCn1c2c(c(=N)c3c1CCC3)CCC2 | 0 | 4 | -2 | -1 | . | .
Cc1ccc2c(c1)C(=O)C(=O)N2CC(=O)Nc1ccccc1NC(=O)c1ccccn1 | 1 | 3 | -3 | 20* | 5 | 1
CC1(C)Cc2ccccc2-c2nc3ccccc3c(=O)n21 | 6 | -7 | -1 | . | 3 | 0
CCCCCCCCN1C(=O)[C@@H](CC(=O)N2CCCCC2)C[C@@]2(C(=O)OC)C1=C[C@H](C1CCCC1)O[C@@H]2C | 1 | -6 | . | 1 | . | .
Cc1onc(-c2ccccc2Cl)c1C(=O)NNC(=O)c1cccc(F)c1 | 3 | 9 | 1 | 13* | 15* | 0
Cc1cccc(-n2ncc3c2CCCC3NC(=O)C2(C(N)=O)CC2)c1C (stereo not given) | 17 | -2 | 1 | 114* | 106* | -1
CNC(=O)c1cc2cccc(OC)c2oc1=O | -8 | 5 | -2 | 1 | . | .
CC(C)CC(=O)NC(c1cccs1)c1ccc2cccnc2c1O (stereo not given) | . | . | 3 | . | . | .
Cc1nc(SCc2nc3ccc(C(=O)c4ccccc4)cc3[nH]2)c2oc3ccccc3c2n1 | 10 | 3 | -6 | 14* | 22* | 0
COc1cccc(-c2ccc3c(c2)[C@@H]2C[C@H]4[C@@H](CN2CC3)[C@H](C)ON4C)c1 | -15 | -8 | . | -4 | . | .
C[C@@H]1CN([C@@H](C)CO)C(=O)CCCn2cc(nn2)CO[C@H]1CN(C)C(=O)Cc1ccccc1 | -4 | 0 | . | -5 | . | .
COCCN1Cc2cc(C(=O)OC)c3c(c2C1=O)c1cc(OC)ccc1n3C(=O)c1ccccc1 | -7 | -4 | . | -6 | . | .
CC(/C=N\NC(=O)Cn1c(C)nc2ccccc21)=C\c1ccccc1 | 10 | 7 | -4 | 70* | 8 | 0
Cc1ccc(C(=O)N2CCC[C@@H]2C(=O)N2CCC[C@H]2C(=O)NCc2ccccc2)cc1 | -6 | 1 | . | -5 | . | .
O=Nc1c(O)[nH]c2ccc(F)cc12 | -12 | 11 | 4 | -3 | . | .
O=C(O)c1cccc(C(=O)O)c1 | 2 | -4 | 0 | -6 | . | .
COC(=O)C[C@@H]1CC[C@@H](NC(=O)Nc2cc(F)ccc2F)[C@@H](CO)O1 | -3 | 3 | . | -4 | . | .
